Our source for the Reduction values is ChEMBL document CHEMBL1123452, “Synthesis and hypolipidemic activities of 5-thienyl-4-oxazoleacetic acid derivatives” (1986).

The species entered for assay [1] is Rattus norvegicus. As to the kind of experiment: Percent decrease in serum cholesterol (Cho) after 7 days at 0.05 percent in the diet of SD male rats in comparison to control animals. It is filed as functional. Summed up:
(§1)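 Normal SD male rats, five per group. Compound mixed into CE-2 powder diet at 50 mg/100 g (mg %), fed ad libitum for 7 days; controls received plain CE-2 powder. Total serum cholesterol measured by the Zak method and triglyceride by the Van Handel method after the feeding period. Activity expressed as percent depression versus the control-group mean. Single experiments.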

The species entered for assay [2] is Rattus norvegicus. As to the kind of experiment: Percent decrease in triglyceride (TG) after 7 days at 0.05 percent in the diet of SD male rats in comparison to control animals. It is filed as functional. The gist of the method:
as §1

With `CCOC(=O)Cc1nc(-c2ccc(Br)cc2)oc1-c1ccc(F)cc1`, the Reduction in the assay filed under Rattus norvegicus [1] was 12%; in the assay filed under Rattus norvegicus [2], -5%.

Regarding `O=C(O)Cc1nc(-c2ccccc2)oc1-c1ccccc1`, the Reduction is reported as 6% in the assay listed under Rattus norvegicus [1] and 20% in the assay filed under Rattus norvegicus [2].

As for `O=C(O)Cc1nc(-c2ccccc2)oc1-c1ccsc1`, the Reduction was 15% in the assay filed under Rattus norvegicus [1] and 41% in the assay listed under Rattus norvegicus [2].

Consider `CCCCCCCCCCCCCCCCCCOC(=O)Cc1nc(-c2ccc(F)cc2)oc1-c1ccsc1`, for which the Reduction in the assay filed under Rattus norvegicus [1] stood at 18%; in the assay filed under Rattus norvegicus [2] it was 26%.

For `CCOC(=O)Cc1nc(-c2cc(OC)c(OC)c(OC)c2)oc1-c1ccccc1`, the Reduction was 0% in the assay listed under Rattus norvegicus [1] and -19% in the assay filed under Rattus norvegicus [2].

Regarding `CCOC(=O)Cc1nc(-c2ccc(F)cc2)oc1-c1cccs1`, the values for the Reduction in the assay filed under Rattus norvegicus [1] and in the assay listed under Rattus norvegicus [2] were 17% and 31%, respectively.

Regarding `O=C(Cc1nc(-c2ccc(Cl)cc2)oc1-c1ccsc1)OCC(O)CO` (stereo not drawn), the values for the Reduction in the assay listed under Rattus norvegicus [1] and in the assay filed under Rattus norvegicus [2] were 15% and 43%, respectively.

For the compound `CC(C)OC(=O)Cc1nc(-c2ccc(F)cc2)oc1-c1ccsc1`, the Reduction in the assay listed under Rattus norvegicus [1] is recorded as 8%; in the assay listed under Rattus norvegicus [2], 27%.

With `CCCCCOC(=O)Cc1nc(-c2ccccc2)oc1-c1ccsc1`, the Reduction in the assay listed under Rattus norvegicus [1] stood at 20%; in the assay listed under Rattus norvegicus [2], 30%.

Take `Cc1ccc(-c2oc(-c3ccc(Cl)cc3)nc2CC(=O)O)s1`: the Reduction in the assay listed under Rattus norvegicus [1] is recorded as 9%; in the assay filed under Rattus norvegicus [2] it was -4%.

Regarding `NC(=O)Cc1nc(-c2ccc(F)cc2)oc1-c1ccsc1`, the Reduction in the assay filed under Rattus norvegicus [1] was found to be 19%; in the assay filed under Rattus norvegicus [2] it was 13%.

In the case of `O=C(O)Cc1nc(-c2ccc(F)cc2)oc1-c1cccs1`, the Reduction was 17% in the assay listed under Rattus norvegicus [1] and 27% in the assay filed under Rattus norvegicus [2].

On to `CCc1nc(-c2ccc(F)cc2)oc1-c1ccsc1`, for which the Reduction is recorded as -4% in the assay listed under Rattus norvegicus [1] and 20% in the assay listed under Rattus norvegicus [2].

Regarding `CCOC(=O)Cc1nc(-c2ccc(Cl)c(Cl)c2)oc1-c1ccsc1`, the Reduction in the assay filed under Rattus norvegicus [1] amounted to 14%; in the assay listed under Rattus norvegicus [2], 17%.

On to `OCCc1nc(-c2ccc(F)cc2)oc1-c1ccsc1`, for which the Reduction in the assay listed under Rattus norvegicus [1] came out at 4%; in the assay filed under Rattus norvegicus [2], 1%.

Turning to `CCOC(=O)Cc1nc(-c2ccc(F)cc2)oc1-c1ccsc1`, the Reduction came to 19% in the assay listed under Rattus norvegicus [1] and 41% in the assay listed under Rattus norvegicus [2].

Consider `O=C(O)CCc1nc(-c2ccc(Cl)cc2)oc1-c1ccsc1`, for which the values for the Reduction in the assay listed under Rattus norvegicus [1] and in the assay listed under Rattus norvegicus [2] were 5% and 51%, respectively.

Regarding `Cc1ccc(-c2nc(CC(=O)O)c(-c3ccsc3)o2)cc1`, the values for the Reduction in the assay listed under Rattus norvegicus [1] and in the assay filed under Rattus norvegicus [2] were 9% and 14%, respectively.

`CCCCCCCCOC(=O)Cc1nc(-c2ccc(F)cc2)oc1-c1ccsc1`: the values for the Reduction in the assay listed under Rattus norvegicus [1] and in the assay filed under Rattus norvegicus [2] were 12% and 13%, respectively.

Turning to `NC(=O)Cc1nc(-c2ccc(Cl)cc2)oc1-c1ccsc1`, the Reduction is listed as 16% in the assay listed under Rattus norvegicus [1] and 12% in the assay filed under Rattus norvegicus [2].

With `CCOC(=O)c1nc(-c2ccccc2)oc1-c1ccccc1`, the Reduction is on record as 9% in the assay filed under Rattus norvegicus [1] and -30% in the assay listed under Rattus norvegicus [2].

`O=C(O)Cc1nc(-c2ccc(Cl)cc2)oc1-c1ccccc1`: the Reduction in the assay listed under Rattus norvegicus [1] amounted to 6%; in the assay listed under Rattus norvegicus [2] it was 14%.

Regarding `CCCCNC(=O)Cc1nc(-c2ccc(F)cc2)oc1-c1ccsc1`, the results for the Reduction in the assay filed under Rattus norvegicus [1] and in the assay listed under Rattus norvegicus [2] were -8% and 13%, respectively.

Take `COC(=O)c1nc(-c2ccc(F)cc2)oc1-c1ccsc1`: the Reduction in the assay listed under Rattus norvegicus [1] was determined as 5%; in the assay listed under Rattus norvegicus [2], 16%.

On to `CCOC(=O)Cc1nc(-c2ccc(OC)cc2)oc1-c1ccsc1`, for which the Reduction in the assay filed under Rattus norvegicus [1] came out at 4%; in the assay listed under Rattus norvegicus [2], 0%.

`CCCCCOC(=O)Cc1nc(-c2ccc(F)cc2)oc1-c1ccsc1`: the Reduction in the assay filed under Rattus norvegicus [1] amounted to 13%; in the assay filed under Rattus norvegicus [2] it was 20%.

As to `CCOC(=O)Cc1nc(-c2ccsc2)oc1-c1ccc(F)cc1`, the figures for the Reduction in the assay filed under Rattus norvegicus [1] and in the assay listed under Rattus norvegicus [2] were 11% and 15%, respectively.

Consider `CCOC(=O)Cc1nc(-c2cccc(Cl)c2)oc1-c1ccsc1`, for which the Reduction in the assay listed under Rattus norvegicus [1] was determined as 8%; in the assay listed under Rattus norvegicus [2] it was 61%.

Regarding `CCCCOC(=O)Cc1nc(-c2ccccc2)oc1-c1ccsc1`, the Reduction in the assay listed under Rattus norvegicus [1] came out at 15%; in the assay listed under Rattus norvegicus [2], 21%.

As for `C=CCOC(=O)Cc1nc(-c2ccc(Cl)cc2)oc1-c1ccsc1`, the figures for the Reduction in the assay listed under Rattus norvegicus [1] and in the assay filed under Rattus norvegicus [2] were 11% and 39%, respectively.

As to `CC(C(=O)O)c1nc(-c2ccc(F)cc2)oc1-c1ccsc1` (stereo not drawn), the Reduction is on record as 6% in the assay filed under Rattus norvegicus [1] and 40% in the assay filed under Rattus norvegicus [2].

Take `CCCCCOC(=O)Cc1nc(-c2ccc(Cl)cc2)oc1-c1ccsc1`: the values for the Reduction in the assay filed under Rattus norvegicus [1] and in the assay listed under Rattus norvegicus [2] were 19% and 45%, respectively.

For the compound `CCCCOC(=O)Cc1nc(-c2ccc(F)cc2)oc1-c1ccsc1`, the Reduction came to 20% in the assay filed under Rattus norvegicus [1] and 19% in the assay filed under Rattus norvegicus [2].

Take `CCOC(=O)Cc1nc(-c2ccc(C)cc2)oc1-c1cccs1`: the Reduction in the assay listed under Rattus norvegicus [1] is 9%; in the assay filed under Rattus norvegicus [2] it was -14%.

Consider `O=C(O)Cc1nc(-c2ccc(Br)cc2)oc1-c1ccccc1`, for which the Reduction in the assay listed under Rattus norvegicus [1] is recorded as 4%; in the assay filed under Rattus norvegicus [2], -14%.

On to `O=C(O)Cc1nc(-c2ccc(Cl)cc2)oc1-c1ccsc1`, for which the Reduction in the assay listed under Rattus norvegicus [1] was found to be 16%; in the assay listed under Rattus norvegicus [2], 43%.

Consider `CCOC(=O)Cc1nc(-c2ccc(Cl)cc2)oc1-c1cccs1`, for which the Reduction in the assay listed under Rattus norvegicus [1] was 15%; in the assay filed under Rattus norvegicus [2] it was -10%.

As to `CCOC(=O)Cc1nc(-c2ccccc2)oc1-c1ccsc1`, the Reduction in the assay filed under Rattus norvegicus [1] came to 15%; in the assay filed under Rattus norvegicus [2], 41%.

As for `O=C(OCc1nc(-c2ccc(F)cc2)oc1-c1ccsc1)c1cccnc1`, the Reduction turned out to be 0% in the assay listed under Rattus norvegicus [1] and 17% in the assay listed under Rattus norvegicus [2].

Consider `CCOC(=O)Cc1nc(-c2ccc(Cl)cc2)oc1-c1ccc(C)s1`, for which the Reduction is recorded as 4% in the assay listed under Rattus norvegicus [1] and 39% in the assay filed under Rattus norvegicus [2].

Turning to `CCOC(=O)Cc1nc(-c2ccc(Br)cc2)oc1-c1ccccc1`, the Reduction in the assay listed under Rattus norvegicus [1] is 10%; in the assay listed under Rattus norvegicus [2], -7%.

Turning to `COc1ccc(-c2nc(CC(=O)O)c(-c3ccsc3)o2)cc1`, the Reduction in the assay filed under Rattus norvegicus [1] is on record as 3%; in the assay filed under Rattus norvegicus [2] it was 26%.

Regarding `CCOC(=O)Cc1nc(-c2ccccc2Cl)oc1-c1ccsc1`, the Reduction in the assay filed under Rattus norvegicus [1] is listed as -5%; in the assay filed under Rattus norvegicus [2] it was 15%.

As to `CCOC(=O)Cc1nc(-c2ccc(Cl)cc2)oc1-c1ccccc1`, the Reduction is reported as 7% in the assay listed under Rattus norvegicus [1] and -12% in the assay filed under Rattus norvegicus [2].

In the case of `O=C(O)c1ncoc1-c1ccccc1`, the results for the Reduction in the assay listed under Rattus norvegicus [1] and in the assay filed under Rattus norvegicus [2] were 2% and 11%, respectively.

Take `CCOC(=O)Cc1nc(-c2ccc(Cl)cc2)oc1-c1ccc(Br)s1`: the Reduction was 0% in the assay listed under Rattus norvegicus [1] and 20% in the assay listed under Rattus norvegicus [2].

With `OCc1nc(-c2ccc(F)cc2)oc1-c1ccsc1`, the Reduction is listed as -10% in the assay listed under Rattus norvegicus [1] and -34% in the assay filed under Rattus norvegicus [2].

Regarding `O=C(O)Cc1nc(-c2ccccc2)oc1-c1cccs1`, the Reduction is -4% in the assay filed under Rattus norvegicus [1] and 28% in the assay filed under Rattus norvegicus [2].

Take `CCN(CC)C(=O)Cc1nc(-c2ccc(F)cc2)oc1-c1ccsc1`: the Reduction in the assay listed under Rattus norvegicus [1] is -2%; in the assay filed under Rattus norvegicus [2] it was 2%.

Take `CCOC(=O)Cc1nc(-c2ccc(OC)cc2)oc1-c1ccccc1`: the Reduction in the assay filed under Rattus norvegicus [1] was found to be 0%; in the assay listed under Rattus norvegicus [2], 15%.

For the compound `CCCCOC(=O)Cc1nc(-c2ccc(Cl)cc2)oc1-c1ccsc1`, the Reduction is listed as 22% in the assay listed under Rattus norvegicus [1] and 17% in the assay filed under Rattus norvegicus [2].

For the compound `O=C(Cc1nc(-c2ccc(Cl)cc2)oc1-c1ccsc1)OCc1cccnc1`, the figures for the Reduction in the assay filed under Rattus norvegicus [1] and in the assay listed under Rattus norvegicus [2] were 13% and 3%, respectively.

Consider `O=C(O)Cc1nc(-c2ccccc2Cl)oc1-c1ccsc1`, for which the Reduction in the assay listed under Rattus norvegicus [1] is listed as 1%; in the assay filed under Rattus norvegicus [2] it was 22%.

In the case of `O=C(O)Cc1nc(-c2cccc(Cl)c2)oc1-c1ccsc1`, the Reduction in the assay filed under Rattus norvegicus [1] was 7%; in the assay listed under Rattus norvegicus [2] it was 38%.

With `CCOC(=O)Cc1nc(-c2ccc(Cl)cc2)oc1-c1ccsc1`, the Reduction in the assay filed under Rattus norvegicus [1] is given as 16%; in the assay listed under Rattus norvegicus [2] it was 47%.

As to `O=C(O)Cc1nc(-c2ccc(F)cc2)oc1-c1ccsc1`, the values for the Reduction in the assay filed under Rattus norvegicus [1] and in the assay listed under Rattus norvegicus [2] were 23% and 39%, respectively.

For the compound `CCOC(=O)Cc1nc(-c2ccc(F)cc2)oc1-c1ccc(F)cc1`, the Reduction in the assay filed under Rattus norvegicus [1] was found to be 7%; in the assay filed under Rattus norvegicus [2], 39%.

On to `CC(C)OC(=O)Cc1nc(-c2ccc(Cl)cc2)oc1-c1ccsc1`, for which the Reduction is given as 9% in the assay listed under Rattus norvegicus [1] and 29% in the assay filed under Rattus norvegicus [2].

`CCCCCCCCCCCCOC(=O)Cc1nc(-c2ccc(F)cc2)oc1-c1ccsc1`: the Reduction in the assay listed under Rattus norvegicus [1] is 18%; in the assay filed under Rattus norvegicus [2], 34%.

In the case of `CCOC(=O)Cc1nc(-c2ccc(F)cc2)oc1-c1ccccc1`, the Reduction in the assay filed under Rattus norvegicus [1] was 3%; in the assay listed under Rattus norvegicus [2], -4%.

As to `CCOC(=O)Cc1nc(-c2ccc(C)cc2)oc1-c1ccsc1`, the Reduction in the assay listed under Rattus norvegicus [1] is given as 5%; in the assay listed under Rattus norvegicus [2], 4%.

Turning to `O=C(O)Cc1nc(-c2ccc(Cl)c(Cl)c2)oc1-c1ccsc1`, the Reduction in the assay listed under Rattus norvegicus [1] came to 9%; in the assay filed under Rattus norvegicus [2], 34%.

In the case of `CCOC(=O)Cc1nc(-c2ccc(Cl)cc2)oc1-c1ccc(F)cc1`, the Reduction was 22% in the assay listed under Rattus norvegicus [1] and 3% in the assay listed under Rattus norvegicus [2].

`CCOC(=O)Cc1nc(-c2ccccc2)oc1-c1cccs1`: the Reduction amounted to 11% in the assay filed under Rattus norvegicus [1] and 7% in the assay listed under Rattus norvegicus [2].

As to `C=CCc1nc(-c2ccc(F)cc2)oc1-c1ccsc1`, the Reduction is reported as -2% in the assay listed under Rattus norvegicus [1] and 3% in the assay filed under Rattus norvegicus [2].

`CCOC(=O)C(C)c1nc(-c2ccc(F)cc2)oc1-c1ccsc1` (stereo not drawn): the results for the Reduction in the assay listed under Rattus norvegicus [1] and in the assay listed under Rattus norvegicus [2] were 6% and 19%, respectively.

As to `CCOC(=O)Cc1nc(-c2ccc(C)cc2)oc1-c1ccccc1`, the Reduction in the assay listed under Rattus norvegicus [1] is 5%; in the assay filed under Rattus norvegicus [2], -18%.

As to `CCOC(=O)C(C)(C)Oc1ccc(Cl)cc1` [CLOFIBRATE], the Reduction in the assay listed under Rattus norvegicus [1] is given as 15%; in the assay listed under Rattus norvegicus [2] it was 16%.

`O=C(O)Cc1nc(-c2ccc(Cl)cc2)oc1-c1cccs1`: the Reduction is reported as 16% in the assay listed under Rattus norvegicus [1] and 38% in the assay filed under Rattus norvegicus [2].
